In paper PMC7862202 (Clinical Pharmacokinetics, 2020):

Assays:
[1] = test system: patients with locally advanced or metastatic ALK-positive NSCLC; conditions: 180 mg qd with a 7-day lead-in at 90 mg qd; crizotinib-refractory patients; cited from earlier work
[2] = cited from earlier work
[3] = test system: EML4-ALK mutants; conditions: read-out: IC90 range for EML4-ALK mutants; cellular assays; cited from earlier work
[4] = cited from earlier work; remark: listed apart in the source
[5] = Population pharmacokinetic model; type: in vivo, human; conditions: for Variability in CL/F explained by albumin: albumin as covariate in the final model
Summary of the method: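 Plasma measured by two validated LC/MS methods, combined range 0.1–2500 ng/mL. Inter-individual effects multivariate normal; residual error additive, proportional or mixed. Covariates tested on CL/F and V1/F in two steps. 1000 bootstrap replicates with replacement; 1000-replicate prediction-corrected VPC.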

[6] = cited from earlier work; remark: listed apart in the source
[7] = test system: native EML4-ALK; conditions: read-out: IC90 for inhibition of native EML4-ALK; cellular assays; cited from earlier work
[8] = cited from earlier work; remark: listed apart in the source
[9] = test system: human plasma proteins; conditions: cited from earlier work
[10] = cited from earlier work; remark: listed apart in the source
[11] = cited from earlier work; remark: listed apart in the source
[12] = cited from earlier work; remark: listed apart in the source
[13] = test system: patients with ALK + NSCLC who are ALK inhibitor naive; conditions: first interim analysis, blinded independent review committee; cited from earlier work
[14] = single oral 180-mg radiolabeled dose, healthy volunteers

COc1cc(N2CCC(N3CCN(C)CC3)CC2)ccc1Nc1ncc(Cl)c(Nc2ccccc2P(C)(C)=O)n1 [brigatinib]
Median progression-free survival [1]: 16.7 months
Enzymes metabolizing the remainder to inactive or minor metabolites [2]: primarily by cytochrome P450 (CYP) 3A and CYP2C8
Oral bioavailability [2]: orally bioavailable
IC90 [3]: 22 to 762 nM
Increase in unbound brigatinib systemic exposure (AUC0–∞), severe hepatic impairment (Child–Pugh C) [4]: approximately 37%
Variability in CL/F explained by albumin [5]: approximately 5%
Variability in CL/F explained by albumin ([5]; listed as Brigatinib): Albumin was included as a covariate on apparent clearance in the final population pharmacokinetic model, explaining approximately 5% of variability in apparent clearance.
Albumin covariate effect on CL/F, bootstrap median (2.5th to 97.5th percentile) ([5]; bootstrap of 1000 replicates): 0.656 (0.474–0.849)
CL/F, bootstrap median (2.5th to 97.5th percentile) ([5]; bootstrap of 1000 replicates): 10.6 (10.2–11.1) L/h
Mean transit time, bootstrap median (2.5th to 97.5th percentile) ([5]; bootstrap of 1000 replicates): 0.9 (0.8–1.0) h
Q1/F, bootstrap median (2.5th to 97.5th percentile) ([5]; bootstrap of 1000 replicates): 12.8 (10.5–16.2) L/h
Q2/F, bootstrap median (2.5th to 97.5th percentile) ([5]; bootstrap of 1000 replicates): 2.46 (1.09–4.76) L/h
V1/F, bootstrap median (2.5th to 97.5th percentile) ([5]; bootstrap of 1000 replicates): 208 (193–219) L
V2/F, bootstrap median (2.5th to 97.5th percentile) ([5]; bootstrap of 1000 replicates): 118 (83.6–147) L
V3/F, bootstrap median (2.5th to 97.5th percentile) ([5]; bootstrap of 1000 replicates): 82.3 (57.6–112) L
No. of transit compartments, bootstrap median ([5]; bootstrap of 1000 replicates, fixed): 2.35 (–)
Inter-individual variability of mean transit time, % (% CV) ([5]; final population PK model): 59 (7.5) %
Mean transit time, model estimate (% CV) ([5]; final population PK model): 0.9 (3.6) h
No. of transit compartments, model estimate ([5]; final population PK model, fixed at the population estimate): 2.35
Mean transit time, model estimate (% CV) ([5]; final population PK model, listed as Brigatinib): 0.9 h
Higher CL/F at 95th percentile of albumin vs median albumin ([5]; predicted, higher than a patient with the median albumin value): ~20%
Lower CL/F at 5th percentile of albumin vs median albumin ([5]; predicted, lower than a patient with the median albumin value): approximately 22%
Increase in unbound AUC0–∞, severe renal impairment vs normal renal function [6]: approximately twofold
IC90 [7]: 38 nM
Overall radiolabeled dose recovered as unchanged drug [8]: Approximately 50%
Administered dose recovered in feces [8, 14]: approximately 65%
Administered dose recovered in urine [8, 14]: ~25%
Unchanged brigatinib in feces [8, 14]: 41%
Unchanged brigatinib in urine [8, 14]: 86%
Bound to human plasma proteins [9]: approximately 90%
Decrease in maximum plasma concentration following a high-fat meal [10]: 13%
Effect of a high-fat meal on AUC [10]: without a corresponding decrease in AUC
Solubility [11]: high
Permeability [12]: high
12-month event-free rate [13]: 67%
